≈ marks a conversion by molar mass, not a printed value.

Experimental findings from ChEMBL document CHEMBL2062381, “Synthesis and in vitro evaluation of new chloroquine-chalcone hybrids against chloroquine-resistant strain of Plasmodium falciparum” (Bioorg Med Chem Lett, 2012) are described below.

A short description of data set [1]: Inhibition of hydrogen peroxide-mediated hemin decomposition assessed as remaining hemin level at 20 uM after 30 mins by […] (reference value: 43%). Format: functional. In short, it runs like this:
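Hemin (in 0.1 N NaOH) was mixed with BSA in 0.2 M sodium acetate pH 5.1 and compound, then equilibrated for 10 min at room temperature. The reaction was started with 20 mM H2O2 and ran 30 min at room temperature. Read-out was the decrease in Soret absorbance at 405 nm, reported as % hemin remaining. Controls used water instead of H2O2. Data are the mean of three experiments in triplicate.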
Background: ELISA stands for enzyme-linked immunosorbent assay.

The next data set relates to Plasmodium yoelii. The experiment in a line: Inhibition of beta hematin formation in Plasmodium yoelii infected swiss mouse RBC after 16 hrs. It is filed as functional, organism-based. In short, it runs like this:
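Source material was plasma from male Swiss mice (15–20 g) inoculated with 1 × 10⁵ P. yoelii-infected RBCs. Blood was taken by cardiac puncture at 50% parasitemia into 2.0% citrate and centrifuged. The 1.0 mL mix held 100 mM sodium acetate pH 5.1, plasma, hemin substrate and compound at […]. It ran in triplicate for 16 h at 37 °C with rotary shaking. The washed β-hematin pellet was dissolved in NaOH and read at 400 nm. IC50 came from nonlinear regression.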

For data set [2], the system named is Plasmodium falciparum. The experiment in a line: Antimalarial activity against chloroquine-susceptible Plasmodium falciparum 3D7 after 72 hrs by SYBR Green-I based fluorescence assay. The settings on record: 3D7, 72 h. Format: functional, organism-based. In short, it runs like this:
(§1)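 Asynchronous culture (>80% rings), 1.0% parasitized cell suspension at 0.8% parasitaemia, exposed to twofold serial dilutions of compound (DMSO stock 5 mg/mL). Incubated 72 h at 37 °C under 5% CO₂ in air. Lysis buffer with SYBR Green I added, then 1 h at 37 °C. Fluorescence read at 485/530 nm. IC₅₀ from logit regression of dose-response curves. Mean of three experiments in triplicate.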

Data set [3] deals with Plasmodium falciparum. The experiment in a line: Antimalarial activity against chloroquine-resistant Plasmodium falciparum K1 after 72 hrs by SYBR Green-I based fluorescence assay. Format: functional, organism-based. In short, it runs like this: as §1
Data set [4] in a line: Selectivity index, ratio of IC50 for african green monkey Vero cells to IC50 for Plasmodium falciparum. It is filed as toxicity, cell-based. The settings on record: read-out: Ratio IC50. Summed up: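 SI = CC50/IC50. CC50 was measured in Vero monkey kidney cells (C1008) by MTT after 72 h exposure to compound dilutions, using nonlinear regression. IC50 came from a 72 h SYBR Green I fluorescence assay in P. falciparum (1.0% parasitized cells, 0.8% parasitaemia, mostly ring stages, 37 °C, 5% CO2). Those values came from logit regression.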

The mark [5] stands for this setting: Plasmodium falciparum, K1, 72 h, read-out: IC50.

As for `CCN(CC)CCCC(C)Nc1ccnc2cc(Cl)ccc12` (configuration not stated) [CHLOROQUINE], the Activity in data set [1] was found to be 65%. Moreover, the IC50 – broadly, the point on the concentration scale where inhibition reaches its midpoint – in the data set with Plasmodium yoelii was found to be 3.75 µg/mL (≈ 11.7 µM).

Turning to `O=C(/C(=C/c1ccc(Cl)cc1)Oc1ccc(/C=N/Nc2ccnc3cc(Cl)ccc23)cc1)c1ccc(Cl)cc1`, the IC50 with Plasmodium falciparum [2] stood at 145 nM; in the data set with Plasmodium yoelii, 8.38 µg/mL (≈ 14.6 µM); in the data set on Plasmodium falciparum [3] (setting [5]), 199 nM. Besides, the selectivity ratio in data set [4] was determined as 1210.

Regarding `COc1ccc(OC)c(/C=C(\Oc2ccc(/C=N/Nc3ccnc4cc(Cl)ccc34)cc2)C(=O)c2ccc(Cl)cc2)c1`, the IC50 was 250 nM in the data set on Plasmodium falciparum [2], 25 µg/mL (≈ 41.8 µM) in the data set with Plasmodium yoelii and 125 nM with Plasmodium falciparum [3] (setting [5]). The selectivity ratio in data set [4] came out at 669.

On to `O=C(/C(=C/c1ccccc1)Oc1ccc(/C=N/Nc2ccnc3cc(Cl)ccc23)cc1)c1ccc(Cl)cc1`, for which the figures for the IC50 with Plasmodium falciparum [2], in the data set with Plasmodium yoelii and in the data set on Plasmodium falciparum [3] (setting [5]) were 78.8 nM, 5.66 µg/mL (≈ 10.5 µM) and 110 nM, respectively. The selectivity ratio in data set [4] came out at 2360.

Turning to `O=C(/C(=C/c1cccc([N+](=O)[O-])c1)Oc1ccc(/C=N/Nc2ccnc3cc(Cl)ccc23)cc1)c1ccc(Cl)cc1`, the IC50 is 128 nM in the data set on Plasmodium falciparum [2], 5.72 µg/mL (≈ 9.8 µM) with Plasmodium yoelii and 315 nM in the data set on Plasmodium falciparum [3] (setting [5]). The selectivity ratio in data set [4] came out at 1340.

For `O=C(COc1ccc(/C=N/Nc2ccnc3cc(Cl)ccc23)cc1)c1ccc(Cl)cc1`, the IC50 stood at 36.7 nM in the data set on Plasmodium falciparum [2], 16.4 µg/mL (≈ 36.4 µM) in the data set with Plasmodium yoelii and 126 nM in the data set on Plasmodium falciparum [3] (setting [5]). Also, in data set [4], the selectivity ratio was found to be 800.

`COc1cc(/C=C(\Oc2ccc(/C=N/Nc3ccnc4cc(Cl)ccc34)cc2)C(=O)c2ccc(Cl)cc2)cc(OC)c1OC`: the values for the IC50 in the data set with Plasmodium falciparum [2], in the data set with Plasmodium yoelii and in the data set with Plasmodium falciparum [3] (setting [5]) were 95.3 nM, 10.8 µg/mL (≈ 17.2 µM) and 123 nM, respectively. Further, the selectivity ratio in data set [4] was 970.

As to `COc1ccc(/C=C(\Oc2ccc(/C=N/Nc3ccnc4cc(Cl)ccc34)cc2)C(=O)c2ccc(Cl)cc2)c(OC)c1OC`, the Activity in data set [1] was 63%. Also, the IC50 is 124 nM with Plasmodium falciparum [2], 3.52 µg/mL (≈ 5.6 µM) in the data set on Plasmodium yoelii and 82.9 nM in the data set on Plasmodium falciparum [3] (setting [5]). Also, the selectivity ratio in data set [4] was 837.

Regarding `O=C(/C(=C/c1ccc([N+](=O)[O-])cc1)Oc1ccc(/C=N/Nc2ccnc3cc(Cl)ccc23)cc1)c1ccc(Cl)cc1`, the IC50 was over 500 nM in the data set with Plasmodium falciparum [2], 12.8 µg/mL (≈ 21.9 µM) in the data set with Plasmodium yoelii and “Not Active” in the data set on Plasmodium falciparum [3].

With `COc1ccc(/C=C(\Oc2ccc(/C=N/Nc3ccnc4cc(Cl)ccc34)cc2)C(=O)c2ccc(Cl)cc2)cc1`, the IC50 in the data set on Plasmodium falciparum [2] came to 48.1 nM; with Plasmodium yoelii it was 17.6 µg/mL (≈ 31 µM); in the data set on Plasmodium falciparum [3] (setting [5]) it was 96.9 nM. The selectivity ratio in data set [4] is 2050.

With `Cc1ccc(/C=C(\Oc2ccc(/C=N/Nc3ccnc4cc(Cl)ccc34)cc2)C(=O)c2ccc(Cl)cc2)cc1`, the results for the IC50 in the data set on Plasmodium falciparum [2], in the data set on Plasmodium yoelii and in the data set with Plasmodium falciparum [3] (setting [5]) were 112 nM, 5.58 µg/mL (≈ 10.1 µM) and 97.9 nM, respectively. The selectivity ratio in data set [4] amounted to 1620.

For `O=C(/C(=C/c1ccc(F)cc1F)Oc1ccc(/C=N/Nc2ccnc3cc(Cl)ccc23)cc1)c1ccc(Cl)cc1`, the IC50 in the data set with Plasmodium falciparum [2] was 139 nM; with Plasmodium falciparum [3] (setting [5]), 170 nM. The selectivity ratio in data set [4] stood at 1040.

For the compound `O=C(/C(=C/c1ccc(Cl)cc1Cl)Oc1ccc(/C=N/Nc2ccnc3cc(Cl)ccc23)cc1)c1ccc(Cl)cc1`, the IC50 was 295 nM with Plasmodium falciparum [2], 5.91 µg/mL (≈ 9.73 µM) with Plasmodium yoelii and “Not Active” in the data set on Plasmodium falciparum [3]. In data set [4], the selectivity ratio amounted to 560.

Regarding `COc1cc(OC)c(OC)cc1/C=C(\Oc1ccc(/C=N/Nc2ccnc3cc(Cl)ccc23)cc1)C(=O)c1ccc(Cl)cc1`, the IC50 was 90.5 nM in the data set on Plasmodium falciparum [2], 10.6 µg/mL (≈ 16.9 µM) in the data set on Plasmodium yoelii and 89.5 nM in the data set on Plasmodium falciparum [3] (setting [5]). Moreover, the selectivity ratio in data set [4] was 728.

As to `COc1ccc(/C=C(\Oc2ccc(/C=N/Nc3ccnc4cc(Cl)ccc34)cc2)C(=O)c2ccc(Cl)cc2)cc1OC`, the Activity in data set [1] came out at 59%. Also, the IC50 in the data set on Plasmodium falciparum [2] is 84 nM; with Plasmodium yoelii, 3.46 µg/mL (≈ 5.78 µM); in the data set on Plasmodium falciparum [3] (setting [5]), 97.8 nM. Further, the selectivity ratio in data set [4] is 1440.

For `O=C(/C(=C/c1ccc(F)cc1)Oc1ccc(/C=N/Nc2ccnc3cc(Cl)ccc23)cc1)c1ccc(Cl)cc1`, the IC50 in the data set with Plasmodium falciparum [2] was 29.1 nM; in the data set with Plasmodium yoelii, 15.6 µg/mL (≈ 28 µM); in the data set with Plasmodium falciparum [3] (setting [5]), 102 nM. In addition, the selectivity ratio in data set [4] worked out at 6200.

Consider `O=C(/C(=C/c1ccoc1)Oc1ccc(/C=N/Nc2ccnc3cc(Cl)ccc23)cc1)c1ccc(Cl)cc1`, for which, in data set [1], the Activity stood at 53%. Besides, the results for the IC50 with Plasmodium falciparum [2], in the data set with Plasmodium yoelii and in the data set with Plasmodium falciparum [3] (setting [5]) were 57.3 nM, 3.74 µg/mL (≈ 7.08 µM) and 115 nM, respectively. Also, in data set [4], the selectivity ratio came to 962.
